The values below come from ChEMBL document CHEMBL4665651, “Design, synthesis, and biological evaluation of some novel 4-aminoquinazolines as Pan-PI3K inhibitors” (Bioorg Med Chem, 2019).

One assay has as its system HUVEC. The experiment in a line: Cytotoxicity against HUVEC cells assessed as reduction in cell viability incubated for 72 hrs by SRB assay. It counts as cell-based. To be noted: Homo sapiens. Summed up:
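Normal cells exposed to a range of compound concentrations for 72 h at 37 °C in 5% CO₂. Cells TCA-fixed and viability read by SRB protein staining, normalized to day-0 and negative-control OD. IC50 from non-linear regression; values are means of triplicate measurements.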

In assay [1] the test system is MCF7. In words: Induction of apoptosis in human MCF7 cells assessed as necrotic cells at 0.8 uM incubated for 48 hrs by annexin V-FITC and propidium iodide staining based flow cytometry analysis (reference value: 0.3 %). The format is functional. For orientation: Flow cytometry measures light scatter and fluorescence of single cells or particles in a stream.
The test system of the next assay is HCT-116. In words: Antiproliferative activity against human HCT-116 cells assessed as reduction in cell viability incubated for 72 hrs by SRB assay. It counts as functional, cell-based. To be noted: HCT-116, 72 h. In general terms: Sulforhodamine B stains cellular protein and so reports cell mass.
Assay [2] has as its system MCF7. In words: Inhibition of PI3K in human MCF7 cells assessed as decrease in p-Akt/Akt ratio at 0.1 to 10 uM by Western blot analysis. To be noted: dose microM 0.1-10.
For assay [3], the system named is MCF7. In words: Induction of apoptosis in human MCF7 cells assessed as chromatin condensation at 0.2 to 0.8 uM incubated for 48 hrs by Hoechst 33342 staining based fluorescence microscopic analysis. It counts as functional, cell-based. The following applies: dose microM 0.2-0.8, time 48.0 hrs. Summed up: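 MCF-7 cells seeded at 2×10⁵ per well in 6-well plates and allowed to settle 12 h. Treated 48 h, with medium-only controls. Stained with Hoechst 33342 for 30 min, washed, and nuclear morphology imaged by fluorescence microscopy.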

Assay [4] has as its system MCF7. In words: Inhibition of PI3K in human MCF7 cells assessed as Akt phosphorylation by Western blot analysis. It counts as cell-based. The following applies: dose microM 0.1-10. Summed up: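 MCF-7 cells treated at 0.1, 1 and 10 μM, then washed in cold PBS and lysed in RIPA buffer with protease and phosphatase inhibitors. Equal protein run on 10% SDS-PAGE and transferred to PVDF. Blots probed for total Akt and phospho-Akt (Ser473), with GAPDH as loading control.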
In general terms: A western blot detects proteins with antibodies after separation by electrophoresis.

Assay [5] deals with MCF7. In words: Inhibition of colony formation in human MCF7 cells at 0.2 to 0.8 uM incubated for 72 hrs by crystal violet staining based assay. The format is functional, cell-based. To be noted: dose microM 0.2-0.8, time 72.0 hrs. Summed up:
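MCF-7 cells seeded at 3×10³ cells per well in 6-well plates. Exposed to 0, 0.2, 0.4 or 0.8 μM for 72 h, then grown one week in drug-free medium. Colonies stained with crystal violet and photographed.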

Assay [6] concerns the target Phosphatidylinositol 4,5-bisphosphate 3-kinase catalytic subunit gamma isoform (Homo sapiens, UniProt P48736). In words: Inhibition of PI3Kgamma (unknown origin) using lipid as substrate incubated for 15 mins followed by substrate addition and measured after 60 mins ADPGloTM reagent based assay. Summed up:
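ADP-Glo luminescent readout of ADP formed. Isoforms tested: p110α/p85α, p110β/p85α, p120γ and p110δ/p85α, each in PI3K reaction buffer with lipid substrate. Enzyme preincubated with compound for 15 min at room temperature. Reaction started with 250 μM ATP stock and run 60 min at room temperature. ADP-Glo reagent added for 40 min, then detection reagent for 40 min. IC50 from normalized nonlinear dose–response fit.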

Assay [7] addresses T1, Phosphatidylinositol 4,5-bisphosphate 3-kinase catalytic subunit delta isoform (Homo sapiens, UniProt O00329).
T1 sequence (O00329 whole entry): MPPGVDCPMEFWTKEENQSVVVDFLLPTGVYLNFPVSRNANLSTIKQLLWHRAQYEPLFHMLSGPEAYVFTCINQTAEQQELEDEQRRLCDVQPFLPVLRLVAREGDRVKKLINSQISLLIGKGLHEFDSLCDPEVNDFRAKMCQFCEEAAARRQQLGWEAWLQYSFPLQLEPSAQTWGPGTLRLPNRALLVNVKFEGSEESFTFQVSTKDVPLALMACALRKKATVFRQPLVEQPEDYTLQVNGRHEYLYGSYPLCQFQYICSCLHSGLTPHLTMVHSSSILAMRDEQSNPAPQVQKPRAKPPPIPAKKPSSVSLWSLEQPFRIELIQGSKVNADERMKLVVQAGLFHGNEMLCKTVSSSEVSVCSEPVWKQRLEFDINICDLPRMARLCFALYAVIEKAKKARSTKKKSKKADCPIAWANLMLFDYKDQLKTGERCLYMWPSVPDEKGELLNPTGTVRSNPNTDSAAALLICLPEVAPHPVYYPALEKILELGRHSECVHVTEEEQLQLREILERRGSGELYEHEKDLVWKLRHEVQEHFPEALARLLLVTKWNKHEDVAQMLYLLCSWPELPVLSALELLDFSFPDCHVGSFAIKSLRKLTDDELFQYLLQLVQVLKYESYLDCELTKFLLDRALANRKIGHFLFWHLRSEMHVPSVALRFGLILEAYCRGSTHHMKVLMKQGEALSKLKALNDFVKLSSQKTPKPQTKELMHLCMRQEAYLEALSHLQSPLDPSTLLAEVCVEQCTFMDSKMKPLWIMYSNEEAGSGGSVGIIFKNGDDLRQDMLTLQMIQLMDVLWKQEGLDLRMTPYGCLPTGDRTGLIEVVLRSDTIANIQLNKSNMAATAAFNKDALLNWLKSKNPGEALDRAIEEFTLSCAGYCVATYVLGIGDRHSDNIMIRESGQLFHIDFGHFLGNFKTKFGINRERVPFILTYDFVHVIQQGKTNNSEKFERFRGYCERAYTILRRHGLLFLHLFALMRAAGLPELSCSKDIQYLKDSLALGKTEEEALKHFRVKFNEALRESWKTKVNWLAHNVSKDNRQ
In words: Inhibition of PI3Kdelta (unknown origin) using lipid as substrate incubated for 15 mins followed by substrate addition and measured after 60 mins ADPGloTM reagent based assay. Summed up:
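ADP-Glo luminescent readout of ADP formed. Isoforms tested: p110α/p85α, p110β/p85α, p120γ and p110δ/p85α, each in PI3K reaction buffer with lipid substrate. Enzyme preincubated with compound for 15 min at room temperature. ADP-Glo reagent added for 40 min, then detection reagent for 40 min. IC50 from normalized nonlinear dose–response fit.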

Assay [8] deals with MCF7. The experiment in a line: Induction of apoptosis in human MCF7 cells assessed as early apoptotic cells at 0.4 uM incubated for 48 hrs by annexin V-FITC and propidium iodide staining based flow cytometry analysis (reference value: 2.7 %). It counts as functional.
In assay [9] the test system is MCF7. The experiment in a line: Antiproliferative activity against human MCF7 cells assessed as reduction in cell viability incubated for 72 hrs by SRB assay. The format is functional, cell-based. To be noted: MCF7, 72 h. Summed up:
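Cell lines grown at 37 °C in 5% CO₂: A549 in RPMI1640, MCF-7 in DMEM, each with 10% FBS plus penicillin/streptomycin/amphotericin B. Cells exposed to a range of compound concentrations for 72 h, then TCA-fixed and SRB-stained. Growth inhibition = 100 − 100×(OD sample − OD day 0)/(OD negative control − OD day 0). IC50 from non-linear regression of percent growth against concentration.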

Activity calls are given as the source filed them. The rule behind the calls is not given here.

Phosphatidylinositol 4,5-bisphosphate 3-kinase catalytic subunit gamma isoform, sequence (P48736 whole entry, canonical isoform): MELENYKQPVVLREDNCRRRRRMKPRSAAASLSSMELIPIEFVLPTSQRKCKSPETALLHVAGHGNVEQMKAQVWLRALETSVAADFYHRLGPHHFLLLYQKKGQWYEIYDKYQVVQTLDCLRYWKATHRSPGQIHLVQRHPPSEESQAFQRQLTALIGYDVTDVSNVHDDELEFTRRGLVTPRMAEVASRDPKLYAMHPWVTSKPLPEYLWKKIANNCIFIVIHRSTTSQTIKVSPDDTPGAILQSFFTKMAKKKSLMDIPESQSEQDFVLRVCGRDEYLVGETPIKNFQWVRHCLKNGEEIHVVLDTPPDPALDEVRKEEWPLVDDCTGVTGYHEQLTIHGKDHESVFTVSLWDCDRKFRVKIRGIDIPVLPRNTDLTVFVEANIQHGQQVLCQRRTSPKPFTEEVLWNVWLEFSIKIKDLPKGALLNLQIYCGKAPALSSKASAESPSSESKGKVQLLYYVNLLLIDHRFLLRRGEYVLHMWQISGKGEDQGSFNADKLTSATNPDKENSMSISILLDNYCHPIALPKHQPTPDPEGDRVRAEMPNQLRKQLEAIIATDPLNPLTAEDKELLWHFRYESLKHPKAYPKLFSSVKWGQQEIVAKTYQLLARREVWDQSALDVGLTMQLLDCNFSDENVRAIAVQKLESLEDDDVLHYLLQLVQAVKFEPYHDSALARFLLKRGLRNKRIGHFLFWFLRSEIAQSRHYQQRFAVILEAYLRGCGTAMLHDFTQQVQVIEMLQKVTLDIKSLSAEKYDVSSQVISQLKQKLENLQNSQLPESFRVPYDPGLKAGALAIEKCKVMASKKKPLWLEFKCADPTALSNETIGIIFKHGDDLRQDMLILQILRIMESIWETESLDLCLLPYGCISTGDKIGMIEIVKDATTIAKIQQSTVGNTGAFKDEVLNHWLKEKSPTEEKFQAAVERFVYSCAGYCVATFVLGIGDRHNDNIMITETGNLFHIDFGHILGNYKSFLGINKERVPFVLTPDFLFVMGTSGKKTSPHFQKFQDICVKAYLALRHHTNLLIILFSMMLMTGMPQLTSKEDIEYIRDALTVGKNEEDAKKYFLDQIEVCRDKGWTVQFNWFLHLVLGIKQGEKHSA

By IC50 is commonly meant the concentration that gives 50% inhibition. In the case of `COc1ncc(-c2ccc3ncnc(Nc4cnn(CCO)c4)c3c2)cc1NS(=O)(=O)c1ccc(F)cc1F`, the IC50 in the assay on HUVEC is 19.6 µM; in the assay with HCT-116, 330 nM; in [6] it was 0.58 nM; in assay [7] it was 0.48 nM; in the assay on MCF7 [9], 220 nM. In addition, the Activity in the assay on MCF7 [1] turned out to be 2.7%; in the assay with MCF7 [8], 3.8%. Moreover, the inhibition result in the assay on MCF7 [2] was “Active”. Besides, in the assay with MCF7 [3], the result was Active. The inhibition entry in the assay on MCF7 [4] and with MCF7 [5] was “Dose-dependent effect” throughout.
